Assay results taken from ChEMBL document CHEMBL4229554, “Design and Characterization of Novel Covalent Bromodomain and Extra-Terminal Domain (BET) Inhibitors Targeting a Methionine” (J Med Chem, 2018).
The source made the active and inactive calls. The calls are words filed in the database; no cut-off is given here.

Tests used:
[1] = molecular target: T1, Bromodomain-containing protein 4 (Homo sapiens, UniProt O60885); experiment: Inhibition of N-terminal His-tagged BRD4 (BD1) (unknown origin) using biotinylated tetra-acetylated histone H4 peptide after 30 mins by alpha-screen assay
[2] = molecular target: T1, Bromodomain-containing protein 4; experiment: Inhibition of N-terminal His-tagged BRD4 (BD2) (unknown origin) using biotinylated tetra-acetylated histone H4 peptide after 30 mins by alpha-screen assay
[3] = molecular target: T1, Bromodomain-containing protein 4; experiment: Inhibition of N-terminal His-tagged BRD4 (BD1/BD2) (unknown origin) using biotinylated tetra-acetylated histone H4 peptide after 30 mins by alpha-screen assay
[4] = molecular target: T1, Bromodomain-containing protein 4; experiment: Binding affinity to N-terminal His-tagged BRD4 (BD1) (unknown origin) assessed as change in melting temperature at 100 uM after 0.5 hrs by SYPRO orange protein staining-based thermal denaturation assay
In short: (§1)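 N-terminally His-tagged recombinant BRD4(BD1), 5 µM, incubated with 100 µM compound and 5X SYPRO Orange in 50 mM NaCl/50 mM HEPES pH 7.4 for 30 min or 4 h. Protein thermal shift melt gives ΔTm; more than one transition may be resolved.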

[5] = molecular target: T1, Bromodomain-containing protein 4; experiment: Binding affinity to N-terminal His-tagged BRD4 (BD1) (unknown origin) assessed as change in melting temperature at 100 uM after 4 hrs by SYPRO orange protein staining-based thermal denaturation assay; in short: as §1
[6] = molecular target: T1, Bromodomain-containing protein 4; experiment: Inhibition of N-terminal His-tagged BRD4 (BD1) (unknown origin) using biotinylated tetra-acetylated histone H4 peptide after 5 mins by alpha-screen assay
In short: (§2)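 AlphaScreen: N-terminally His-tagged BRD4(BD1) (20–200 nM) with biotinylated tetra-acetylated H4 peptide (3–75 nM) in 50 mM HEPES, 100 mM NaCl, 0.1% BSA, pH 7.4, under green light. Nickel-chelate acceptor and streptavidin donor beads at 2 µg/mL final, serially diluted compounds added. Luminescence read at 570 nm.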

[7] = molecular target: T1, Bromodomain-containing protein 4; experiment: Inhibition of N-terminal His-tagged BRD4 (BD1) (unknown origin) using biotinylated tetra-acetylated histone H4 peptide after 1 hr by alpha-screen assay; in short: as §2
[8] = molecular target: T1, Bromodomain-containing protein 4; experiment: Inhibition of N-terminal His-tagged BRD4 (BD1) (unknown origin) using biotinylated tetra-acetylated histone H4 peptide after 4 hrs by alpha-screen assay; in short: as §2
MV4-11 [9] = experiment: Induction of apoptosis in human MV4-11 cells assessed as viable cells after 72 hrs by FITC annexin V-staining based flow cytometry (reference value: 96.4%); assay type: functional
MV4-11 [10] = experiment: Induction of apoptosis in human MV4-11 cells assessed as early apoptotic cells after 72 hrs by FITC annexin V-staining based flow cytometry (reference value: 1.87%); assay type: functional
MV4-11 [11] = experiment: Induction of apoptosis in human MV4-11 cells assessed as late apoptotic cells after 72 hrs by FITC annexin V-staining based flow cytometry (reference value: 1.53%); assay type: functional
MV4-11 [12] = experiment: Induction of apoptosis in human MV4-11 cells assessed as necrotic cells after 72 hrs by FITC annexin V-staining based flow cytometry (reference value: 0.21%); assay type: functional
PBMC = experiment: Cytotoxicity against human PBMC assessed as reduction in cell viability after 24 hrs by cell-titer 96 aqueous one solution reagent-based assay
[13] = molecular target: T1, Bromodomain-containing protein 4; experiment: Ratio of IC50 for inhibition of N-terminal His-tagged BRD4 (BD1) (unknown origin) using biotinylated tetra-acetylated histone H4 peptide after 4 hrs by alpha-screen assay to IC50 for inhibition of N-terminal His-tagged BRD4(BD1) (unknown origin) using biotinylated tetra-acetylated histone H4 peptide after 5 mins by alpha-screen assay; in short: as §2
MV4-11 [14] = experiment: Antiproliferative activity against human MV4-11 cells after 48 hrs by cell-titer 96 aqueous one solution reagent-based assay; assay type: functional
In short: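 MV4-11 seeded at 25,000–50,000 cells/well with two-fold compound dilutions added at seeding, triplicate wells. DMSO 0.1% final as negative control. Continuous treatment at 37 °C, 5% CO2, measured at 48 h. CellTiter 96 AQueous One reagent for 3 h, then absorbance at 490 nm. % proliferation = (OD sample − OD blank)/OD DMSO × 100. IC50 taken from dose–response.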

MV4-11 [15] = experiment: Antiproliferative activity against human MV4-11 cells preincubated for 24 hrs by followed by compound washout measured after 48 hrs post compound washout by cell-titer 96 aqueous one solution reagent-based assay; assay type: functional
In short: (§3)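 Washout format: MV4-11 plated at 25,000 cells/well with two-fold dilutions, triplicate wells. Cells treated 24 h, compound removed and cells washed twice with conditioned media. Growth continued 48 h in compound-free media. Read with CellTiter 96 AQueous One reagent, absorbance 490 nm, expressed as % of DMSO control.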

[16] = molecular target: T1, Bromodomain-containing protein 4; experiment: Irreversible inhibition of BRD4 in human MV4-11 cells assessed as suppression of MYC mRNA levels preincubated for 4 hrs followed by compound washout measured after 4 to 24 hrs post washout by RT-PCR analysis; assay type: cell-based
In short: (§4)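 MV4-11 cells, 50,000/well, exposed for 4 h at 37 °C, 5% CO2 to compound in IMDM + 10% FBS (0.2% DMSO final; DMSO-only control). Cells washed 3 times with conditioned media and placed in compound-free media, then harvested after washout for mRNA capture. One-step TaqMan real-time PCR with cyclophilin A reference. Results given as % of DMSO control.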

[17] = molecular target: T1, Bromodomain-containing protein 4; experiment: Irreversible inhibition of BRD4 in human MV4-11 cells assessed as suppression of BCL2 mRNA levels preincubated for 4 hrs followed by compound washout measured after 4 to 24 hrs post washout by RT-PCR analysis; assay type: cell-based; in short: as §4
[18] = molecular target: T1, Bromodomain-containing protein 4; experiment: Irreversible inhibition of BRD4 in human MV4-11 cells assessed as suppression of CCR1 mRNA levels preincubated for 4 hrs followed by compound washout measured after 4 to 24 hrs post washout by RT-PCR analysis; assay type: cell-based; in short: as §4
[19] = molecular target: T1, Bromodomain-containing protein 4; experiment: Irreversible inhibition of BRD4 in human MV4-11 cells assessed as suppression of […] mRNA levels preincubated for 4 hrs followed by compound washout measured after 4 to 24 hrs post washout by RT-PCR analysis; assay type: cell-based; in short: as §4
[20] = molecular target: T1, Bromodomain-containing protein 4; experiment: Irreversible inhibition of BRD4 in human MV4-11 cells assessed as suppression of IL1RN mRNA levels preincubated for 4 hrs followed by compound washout measured after 4 to 24 hrs post washout by RT-PCR analysis; assay type: cell-based; in short: as §4
MV4-11 [21] = experiment: Antiproliferative activity against human MV4-11 cells incubated for 24 hrs followed by compound removal and further incubation for 48 hrs by cell-titer 96 aqueous one solution reagent-based assay; assay type: functional; in short: as §3
[22] = molecular target: PH-interacting protein (Homo sapiens) (UniProt Q8WWQ0); experiment: Binding affinity to PHIP (unknown origin) assessed as change in melting temperature at 100 uM after 0.5 to 4 hrs by SYPRO orange protein staining-based thermal denaturation assay
In short: (§5)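 Thermal shift (PTS) screen of non-BET bromodomains. Each domain at 5 µM incubated with 100 µM covalent or control compound plus 5X SYPRO Orange in 50 mM NaCl/50 mM HEPES pH 7.4 for 30 min or 4 h. Change in Tm recorded, with a search for a high-Tm species.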

[23] = molecular target: SWI/SNF-related matrix-associated actin-dependent regulator of chromatin subfamily A member 4 (Homo sapiens) (UniProt P51532); experiment: Binding affinity to BRG1 (unknown origin) assessed as change in melting temperature at 100 uM after 0.5 to 4 hrs by SYPRO orange protein staining-based thermal denaturation assay; in short: as §5
[24] = molecular target: Transcription initiation factor TFIID subunit 1 (Homo sapiens) (UniProt P21675); experiment: Binding affinity to TAF1(2) (unknown origin) assessed as change in melting temperature at 100 uM after 0.5 to 4 hrs by SYPRO orange protein staining-based thermal denaturation assay; in short: as §5
[25] = molecular target: Histone acetyltransferase p300 (Homo sapiens) (UniProt Q09472); experiment: Binding affinity to P300 (unknown origin) assessed as change in melting temperature at 100 uM after 0.5 to 4 hrs by SYPRO orange protein staining-based thermal denaturation assay; in short: as §5
Peregrin (Homo sapiens) = molecular target: T2, Peregrin (Homo sapiens) (UniProt P55201); experiment: Binding affinity to BRPF1 (unknown origin) assessed as change in melting temperature at 100 uM after 0.5 to 4 hrs by SYPRO orange protein staining-based thermal denaturation assay; in short: as §5
T2 sequence (whole entry): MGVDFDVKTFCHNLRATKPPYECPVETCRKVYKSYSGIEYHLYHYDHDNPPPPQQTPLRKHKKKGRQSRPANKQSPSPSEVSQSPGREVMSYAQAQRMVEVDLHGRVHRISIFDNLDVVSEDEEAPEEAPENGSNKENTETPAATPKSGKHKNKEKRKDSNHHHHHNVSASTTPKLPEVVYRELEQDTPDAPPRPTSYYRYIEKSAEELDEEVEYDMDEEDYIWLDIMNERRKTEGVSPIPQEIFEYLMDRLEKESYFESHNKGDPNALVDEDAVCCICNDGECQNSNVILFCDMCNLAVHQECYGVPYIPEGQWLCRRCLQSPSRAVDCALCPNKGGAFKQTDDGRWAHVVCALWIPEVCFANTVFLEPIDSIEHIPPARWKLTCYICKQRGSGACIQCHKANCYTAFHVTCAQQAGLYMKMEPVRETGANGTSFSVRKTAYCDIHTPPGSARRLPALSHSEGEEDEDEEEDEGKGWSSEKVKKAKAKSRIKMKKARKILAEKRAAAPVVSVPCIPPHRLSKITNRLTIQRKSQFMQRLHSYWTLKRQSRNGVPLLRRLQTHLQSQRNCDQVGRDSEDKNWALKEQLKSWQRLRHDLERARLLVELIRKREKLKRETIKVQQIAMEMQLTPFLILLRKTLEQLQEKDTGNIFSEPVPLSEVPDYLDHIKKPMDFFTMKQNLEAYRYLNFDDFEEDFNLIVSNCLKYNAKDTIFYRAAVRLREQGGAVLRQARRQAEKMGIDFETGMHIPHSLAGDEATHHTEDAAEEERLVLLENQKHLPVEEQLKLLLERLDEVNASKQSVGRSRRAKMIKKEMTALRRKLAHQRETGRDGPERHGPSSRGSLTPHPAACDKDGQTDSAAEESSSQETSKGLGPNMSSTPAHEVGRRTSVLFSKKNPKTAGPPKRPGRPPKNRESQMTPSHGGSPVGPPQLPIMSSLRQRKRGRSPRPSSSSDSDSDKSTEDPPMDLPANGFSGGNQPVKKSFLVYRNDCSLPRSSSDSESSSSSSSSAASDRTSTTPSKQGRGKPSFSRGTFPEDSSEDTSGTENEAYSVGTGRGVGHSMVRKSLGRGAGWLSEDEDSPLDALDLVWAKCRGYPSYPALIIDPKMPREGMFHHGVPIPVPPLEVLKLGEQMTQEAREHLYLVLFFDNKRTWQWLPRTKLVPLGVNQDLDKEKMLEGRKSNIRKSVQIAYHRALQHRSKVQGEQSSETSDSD

[26] = molecular target: CREB-binding protein (Homo sapiens) (UniProt Q92793); experiment: Binding affinity to CREBBP (unknown origin) assessed as change in melting temperature at 100 uM after 0.5 to 4 hrs by SYPRO orange protein staining-based thermal denaturation assay; in short: as §5
[27] = molecular target: T1, Bromodomain-containing protein 4; experiment: Binding affinity to N-terminal His-tagged BRD4 (BD1) (unknown origin) assessed as change in melting temperature incubated for 4 hrs in presence of increasing concentrations of cysteine amino acids by SYPRO orange protein staining-based thermal denaturation assay
In short: (§6)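 Preformed BRD4(BD1)–compound covalent complex incubated with excess free cysteine or methionine. Reversibility assessed by SYPRO Orange thermal denaturation, monitoring the complex's Tm.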

[28] = molecular target: T1, Bromodomain-containing protein 4; experiment: Binding affinity to N-terminal His-tagged BRD4 (BD1) (unknown origin) assessed as change in melting temperature incubated for 4 hrs in presence of increasing concentrations of methionine by SYPRO orange protein staining-based thermal denaturation assay; in short: as §6

Chain of SWI/SNF-related matrix-associated actin-dependent regulator of chromatin subfamily A member 4 (Homo sapiens) (P51532 whole entry): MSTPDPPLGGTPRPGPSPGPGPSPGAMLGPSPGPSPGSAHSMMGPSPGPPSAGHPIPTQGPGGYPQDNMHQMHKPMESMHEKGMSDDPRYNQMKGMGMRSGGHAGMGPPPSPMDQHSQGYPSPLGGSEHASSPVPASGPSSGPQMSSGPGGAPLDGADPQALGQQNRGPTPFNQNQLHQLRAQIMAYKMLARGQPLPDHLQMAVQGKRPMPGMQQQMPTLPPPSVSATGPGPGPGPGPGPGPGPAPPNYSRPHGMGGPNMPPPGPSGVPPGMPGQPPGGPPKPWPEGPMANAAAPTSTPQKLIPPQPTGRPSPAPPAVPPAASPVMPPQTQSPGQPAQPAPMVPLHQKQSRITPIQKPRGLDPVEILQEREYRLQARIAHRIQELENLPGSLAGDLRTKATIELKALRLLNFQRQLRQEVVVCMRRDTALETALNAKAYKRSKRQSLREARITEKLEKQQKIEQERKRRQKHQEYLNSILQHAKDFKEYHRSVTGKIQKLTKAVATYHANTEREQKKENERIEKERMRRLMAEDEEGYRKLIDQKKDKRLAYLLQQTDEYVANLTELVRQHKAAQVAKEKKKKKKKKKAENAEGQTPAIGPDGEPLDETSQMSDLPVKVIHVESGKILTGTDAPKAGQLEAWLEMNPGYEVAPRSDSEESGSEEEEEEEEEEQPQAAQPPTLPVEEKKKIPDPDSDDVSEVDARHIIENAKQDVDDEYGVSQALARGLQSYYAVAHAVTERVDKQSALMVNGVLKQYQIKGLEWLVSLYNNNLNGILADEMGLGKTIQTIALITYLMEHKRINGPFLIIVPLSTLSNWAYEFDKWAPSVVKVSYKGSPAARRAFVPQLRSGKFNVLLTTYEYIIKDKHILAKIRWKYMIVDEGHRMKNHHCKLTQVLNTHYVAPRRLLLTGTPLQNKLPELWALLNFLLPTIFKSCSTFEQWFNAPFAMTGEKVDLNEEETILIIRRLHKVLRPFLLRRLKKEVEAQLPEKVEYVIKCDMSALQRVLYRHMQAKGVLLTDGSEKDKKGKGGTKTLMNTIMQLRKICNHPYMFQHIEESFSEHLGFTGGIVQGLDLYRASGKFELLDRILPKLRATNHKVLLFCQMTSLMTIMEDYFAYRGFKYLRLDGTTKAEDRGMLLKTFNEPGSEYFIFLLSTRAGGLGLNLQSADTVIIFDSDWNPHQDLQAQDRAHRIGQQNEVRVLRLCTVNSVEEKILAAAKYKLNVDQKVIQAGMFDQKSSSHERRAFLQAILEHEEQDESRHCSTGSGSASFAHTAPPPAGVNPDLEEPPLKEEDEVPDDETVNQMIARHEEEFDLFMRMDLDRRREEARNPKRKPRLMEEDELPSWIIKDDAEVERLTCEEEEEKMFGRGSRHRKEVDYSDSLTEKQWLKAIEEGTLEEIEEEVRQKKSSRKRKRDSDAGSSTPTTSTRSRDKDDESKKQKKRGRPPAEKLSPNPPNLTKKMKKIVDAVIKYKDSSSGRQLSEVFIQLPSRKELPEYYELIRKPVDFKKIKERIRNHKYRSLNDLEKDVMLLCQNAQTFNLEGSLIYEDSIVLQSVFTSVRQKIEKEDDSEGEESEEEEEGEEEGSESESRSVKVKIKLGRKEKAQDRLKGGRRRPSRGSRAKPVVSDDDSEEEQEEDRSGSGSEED
Chain of CREB-binding protein (Homo sapiens) (Q92793 2-2442 limits assumed): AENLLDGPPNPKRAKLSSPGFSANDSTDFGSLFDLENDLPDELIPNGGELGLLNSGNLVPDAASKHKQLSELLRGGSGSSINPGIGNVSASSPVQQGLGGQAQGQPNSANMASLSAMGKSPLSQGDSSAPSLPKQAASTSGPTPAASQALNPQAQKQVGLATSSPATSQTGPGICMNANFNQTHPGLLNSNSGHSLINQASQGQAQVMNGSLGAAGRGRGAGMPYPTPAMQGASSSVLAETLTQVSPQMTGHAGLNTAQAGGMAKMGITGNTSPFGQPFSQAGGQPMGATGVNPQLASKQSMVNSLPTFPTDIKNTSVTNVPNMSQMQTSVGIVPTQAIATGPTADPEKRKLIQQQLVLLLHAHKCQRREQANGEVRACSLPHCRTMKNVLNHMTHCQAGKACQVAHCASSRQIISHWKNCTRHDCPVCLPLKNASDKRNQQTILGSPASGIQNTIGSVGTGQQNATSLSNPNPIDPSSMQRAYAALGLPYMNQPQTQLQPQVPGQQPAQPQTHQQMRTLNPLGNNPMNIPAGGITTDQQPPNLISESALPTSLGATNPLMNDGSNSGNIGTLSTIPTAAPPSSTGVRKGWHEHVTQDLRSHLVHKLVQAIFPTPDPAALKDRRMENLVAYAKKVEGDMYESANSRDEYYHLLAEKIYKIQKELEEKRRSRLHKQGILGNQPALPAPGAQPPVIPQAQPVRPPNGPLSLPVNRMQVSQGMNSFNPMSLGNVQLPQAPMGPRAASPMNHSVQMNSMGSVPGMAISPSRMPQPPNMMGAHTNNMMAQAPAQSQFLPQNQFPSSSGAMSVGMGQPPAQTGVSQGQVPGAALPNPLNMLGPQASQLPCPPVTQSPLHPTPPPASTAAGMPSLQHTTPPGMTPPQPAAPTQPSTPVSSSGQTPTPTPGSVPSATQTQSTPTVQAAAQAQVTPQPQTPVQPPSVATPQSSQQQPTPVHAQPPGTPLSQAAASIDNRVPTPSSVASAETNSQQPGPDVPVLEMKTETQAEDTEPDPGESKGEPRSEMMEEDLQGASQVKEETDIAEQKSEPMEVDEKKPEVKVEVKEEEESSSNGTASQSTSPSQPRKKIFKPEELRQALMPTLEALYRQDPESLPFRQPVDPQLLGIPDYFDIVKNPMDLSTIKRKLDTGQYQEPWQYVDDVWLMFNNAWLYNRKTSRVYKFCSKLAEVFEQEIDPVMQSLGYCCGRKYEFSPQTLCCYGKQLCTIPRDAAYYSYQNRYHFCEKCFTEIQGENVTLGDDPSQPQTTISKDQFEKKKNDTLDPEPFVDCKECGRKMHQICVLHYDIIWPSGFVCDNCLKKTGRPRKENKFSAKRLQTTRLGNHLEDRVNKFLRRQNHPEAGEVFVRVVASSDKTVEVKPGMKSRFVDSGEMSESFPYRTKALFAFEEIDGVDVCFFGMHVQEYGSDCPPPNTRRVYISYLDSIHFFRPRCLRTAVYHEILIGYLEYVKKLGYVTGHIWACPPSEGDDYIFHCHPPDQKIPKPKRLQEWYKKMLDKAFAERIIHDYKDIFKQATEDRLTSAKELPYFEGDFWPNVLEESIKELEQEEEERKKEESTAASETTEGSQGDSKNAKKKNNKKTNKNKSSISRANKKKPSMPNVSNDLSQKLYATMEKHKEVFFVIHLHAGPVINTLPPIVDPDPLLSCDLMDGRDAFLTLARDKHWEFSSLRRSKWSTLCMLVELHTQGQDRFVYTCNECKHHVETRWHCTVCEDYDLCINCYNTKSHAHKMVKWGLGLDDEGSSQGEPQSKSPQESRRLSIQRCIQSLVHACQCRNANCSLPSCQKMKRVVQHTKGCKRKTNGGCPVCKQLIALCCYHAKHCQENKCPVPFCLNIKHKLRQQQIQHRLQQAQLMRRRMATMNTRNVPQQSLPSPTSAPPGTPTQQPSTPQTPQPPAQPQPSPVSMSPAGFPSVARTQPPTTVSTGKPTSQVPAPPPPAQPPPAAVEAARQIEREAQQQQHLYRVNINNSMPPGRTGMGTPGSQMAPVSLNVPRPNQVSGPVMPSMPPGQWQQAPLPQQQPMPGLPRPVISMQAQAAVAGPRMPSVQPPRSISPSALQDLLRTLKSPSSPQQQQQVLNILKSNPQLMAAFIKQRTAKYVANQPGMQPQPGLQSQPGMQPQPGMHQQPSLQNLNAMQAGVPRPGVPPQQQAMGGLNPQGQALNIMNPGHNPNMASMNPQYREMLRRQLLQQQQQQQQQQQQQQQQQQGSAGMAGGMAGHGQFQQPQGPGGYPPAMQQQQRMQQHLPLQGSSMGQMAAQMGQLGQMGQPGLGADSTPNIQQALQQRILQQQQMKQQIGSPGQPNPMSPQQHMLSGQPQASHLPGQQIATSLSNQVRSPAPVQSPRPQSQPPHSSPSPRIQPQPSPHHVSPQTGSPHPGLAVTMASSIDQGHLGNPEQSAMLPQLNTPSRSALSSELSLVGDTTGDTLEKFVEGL

| IC50 [1] [nM] | IC50 [2] [nM] | IC50 [3] [nM] | Activity [4] | Activity [5] | IC50 [6] [nM] | IC50 [7] [nM] | IC50 [8] [nM] | Ratio IC50 [13] | Activity [22] | Activity [23] | Activity [24] | Activity [25] | Structure (SMILES) | Activity (MV4-11 [9]) [%] | Activity (MV4-11 [10]) [%] | Activity (MV4-11 [11]) [%] | Activity (MV4-11 [12]) [%] | Activity (PBMC) | Activity (MV4-11 [15]) | Activity (MV4-11 [21]) | also measured |
| --- | --- | --- | --- | --- | --- | --- | --- | --- | --- | --- | --- | --- | --- | --- | --- | --- | --- | --- | --- | --- | --- |
| 20 | 10 | 50 | Active | Active | 17 | 8 | 19 | 1 | – | – | – | – | Cc1noc(C)c1-c1cc(N)c2ncn(Cc3ccccc3)c2c1 | 17.6 | 45 | 24.2 | 13.3 | Non-Toxic | – | – | – |
| 160 | 130 | – | Active | Active | – | – | – | – | inactive | inactive | inactive | inactive | Cc1noc(C)c1-c1ccc(=O)n(Cc2ccc(C3CO3)c(F)c2)c1 (stereo not given) | – | – | – | – | – | Active | Active | Activity (MV4-11 [14]): Active; inhibition [16]: Active; inhibition [17]: Active; inhibition [18]: Active; inhibition [19]: Active; inhibition [20]: Active; Activity (Peregrin (Homo sapiens)): inactive; Activity [26]: inactive |
| 50 | 50 | 60 | Active | Active | 274 | 75 | 15 | 18 | – | – | – | – | Cc1noc(C)c1-c1cc(N)c2ncn(Cc3ccc(C4CO4)cc3)c2c1 (stereo not given) | 12.5 | 65.9 | 19.6 | 2.05 | Non-Toxic | Active | Active | – |
| 230 | 80 | 280 | – | – | – | – | – | – | inactive | inactive | inactive | inactive | Cc1noc(C)c1-c1ccc(=O)n(Cc2ccccc2)c1 | – | – | – | – | – | – | – | ΔTm [4]: 5 °C; Activity [27]: Active; Activity [28]: Active; Activity (Peregrin (Homo sapiens)): inactive; Activity [26]: inactive |
